From PubChem BioAssay
This is one part of a sample in which hits are shown more often than they occur.
YB-1 expression – YB-1 expression inhibition | U2OS, qRT-PCR YB-1 vs CDIP delta delta Cp, 16 h; hits give high values; zero = DMSO, each unit about twofold | delta delta Cp (YB-1 minus CDIP) (no concentration beside the values) | actives 0.37% (n = 30,000);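 active means delta delta Cp rounded down to an integer at or above 3, about 3 SD of DMSO wells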;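 further: higher means less YB-1 transcript or more CDIP transcript relative to DMSO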
T cruzi intra – intracellular Trypanosoma cruzi inhibition; intracellular Trypanosoma cruzi in host cells, plate reader; activity score (inhibition), % at 5.01 µM; actives 4.9% (n = 22,000); in the data active means activity score above about 55%;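 further: parasites and compound incubated about four days before reading; 0% = median of neutral control wells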
INS-1E ATP HTS – rescue of cytokine-induced death in INS-1E beta cells | INS-1E cytokine-induced death, ATP luminescence, 48 h; normalised: neutral wells 0, positive control 100 | protection from cytokine-induced ATP loss, % at 10 µM | actives 0.1% (n = 20,000) | AID 488910;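 active means mean replicate protection from cytokine-induced ATP loss at least 50% and at least 75% of replicates each reaching 50%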
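Assay system: INS-1E rat insulinoma cells. Amount: 8000 cells per well. Medium: phenol-red-free RPMI with 5% fetal bovine serum. Reagent: IL-1β, TNF-α and IFN-γ cytokine mix. Doses: one compound concentration, pin transfer. Schedule: 48 h co-treatment, 10 min post-lysis read. Detection: CellTiter-Glo luminescence measuring cellular ATP.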
An asterisk follows results filed as active; ? = inconclusive; / = no result given.

SMILES | YB-1 expression | T cruzi intra | INS-1E ATP HTS
C[C@H]1CN([C@@H](C)CO)C(=O)c2cccc(NS(=O)(=O)c3ccc(F)cc3)c2O[C@@H]1CN(C)Cc1ccc(-c2ccccc2)cc1 | 0.29 | 18 | -7
COc1ccc(NC(=O)Nc2ccc3c(c2)C(=O)N([C@H](C)CO)C[C@H](C)[C@H](CN(C)Cc2ccc(Cl)c(Cl)c2)O3)cc1 | 0.64 | 22 | -20
C[C@@H]1CN([C@@H](C)CO)C(=O)c2cc(NS(=O)(=O)c3ccccc3)ccc2O[C@H]1CN(C)C(=O)Nc1cccc2ccccc12 | 0.59 | -10 | 2
C[C@@H]1CN([C@H](C)CO)C(=O)c2cc(N(C)C)ccc2O[C@H]1CN(C)Cc1ccc(C(=O)Nc2ccccc2N)cc1 | 0.27 | 63* | 31
C[C@H]1CN([C@@H](C)CO)C(=O)c2cc(NC(=O)Nc3ccc4c(c3)OCO4)ccc2O[C@H]1CN(C)C(=O)Nc1ccccc1 | 0.12 | -5 | 0
C[C@@H]1CN([C@H](C)CO)C(=O)c2cccc(NC(=O)NC3CCCCC3)c2O[C@H]1CN(C)Cc1ccc(-c2ccccc2)cc1 | -0.34 | 34 | -7
C[C@H]1CN([C@@H](C)CO)C(=O)Cc2cc(NC(=O)Nc3ccc(C(F)(F)F)cc3)ccc2O[C@@H]1CN(C)CC1CCCCC1 | -0.19 | 63* | -42
C[C@H](CO)N1C[C@H](C)[C@H](CN(C)Cc2ccc(-c3ccccc3)cc2)Oc2ccc(NC(=O)Nc3ccc(C(F)(F)F)cc3)cc2CC1=O | 0.14 | 65* | -39
C[C@@H]1CN([C@H](C)CO)C(=O)c2cc(NC(=O)Nc3cccc4ccccc34)ccc2O[C@@H]1CN(C)Cc1ccc(Oc2ccccc2)cc1 | 0.16 | 29 | -20
C[C@@H]1CN([C@H](C)CO)C(=O)Cc2cc(NS(=O)(=O)c3cccs3)ccc2O[C@@H]1CN(C)S(=O)(=O)c1ccc(F)cc1 | -0.12 | 60* | -4
C[C@H]1CN([C@@H](C)CO)C(=O)Cc2cc(NC(=O)Nc3ccc(F)cc3)ccc2O[C@@H]1CN(C)Cc1ccc(Cl)c(Cl)c1 | -0.088 | ? | -46
C[C@@H]1CCCCO[C@H](CN(C)C(=O)NC2CCCCC2)[C@@H](C)CN([C@H](C)CO)C(=O)c2cc(NC(=O)Nc3ccc(C(F)(F)F)cc3)ccc2O1 | -0.36 | 64* | -9
C[C@@H]1CN([C@@H](C)CO)C(=O)c2cccc(NC(=O)CCCCCC(=O)Nc3ccccc3N)c2O[C@@H]1CN(C)S(=O)(=O)c1ccccc1 | -0.31 | 40 | -20
COc1ccc(S(=O)(=O)Nc2ccc3c(c2)C(=O)N([C@H](C)CO)C[C@@H](C)[C@@H](CN(C)Cc2ccncc2)O3)cc1 | 0.2 | -19 | 4
C[C@H](CO)N1C[C@H](C)[C@H](CN(C)S(C)(=O)=O)Oc2ncc(C#CC(C)(C)O)cc2C1=O | 0.2 | -14 | /
C[C@H](CO)N1C[C@H](C)[C@H](CN(C)Cc2ccccc2)Oc2ccc(NC(=O)Cc3cn(C)c4ccccc34)cc2CC1=O | -0.21 | 7 | 1
C[C@H](CO)N1C[C@H](C)[C@H](CN(C)S(=O)(=O)c2ccccc2)Oc2ncc(-c3cc4ccccc4o3)cc2C1=O | -0.24 | 62* | /
C[C@H](CO)N1C[C@H](C)[C@H](CN(C)Cc2ccc(Oc3ccccc3)cc2)Oc2ccc(N(C)C)cc2CC1=O | 0.16 | 34 | -16
C[C@@H]1CCCCO[C@@H](CN(C)C)[C@@H](C)CN([C@H](C)CO)C(=O)c2cc(NC(=O)Nc3ccc(C(F)(F)F)cc3)ccc2O1 | -0.11 | 29 | 0
Cc1ccc(S(=O)(=O)Nc2cccc3c2O[C@@H](CN(C)Cc2ccccc2)[C@H](C)CN([C@@H](C)CO)C3=O)cc1 | -0.018 | -8 | 5
Cc1ccc(S(=O)(=O)Nc2ccc3c(c2)C(=O)N([C@H](C)CO)C[C@@H](C)[C@@H](CN(C)Cc2ccc(Cl)c(Cl)c2)O3)cc1 | -0.55 | 36 | -19
C[C@@H]1CN([C@@H](C)CO)C(=O)c2cc(NS(=O)(=O)c3ccccc3)ccc2O[C@H]1CN(C)Cc1ccc(C(F)(F)F)cc1 | 0.05 | 44 | -18
C[C@@H]1CN([C@H](C)CO)C(=O)c2cc(NS(=O)(=O)c3ccc(F)cc3)ccc2O[C@@H]1CN(C)S(=O)(=O)c1ccccc1 | 0.42 | 8 | 10
C[C@@H]1CCCCO[C@H](CN(C)Cc2ccc(Cl)c(Cl)c2)[C@@H](C)CN([C@H](C)CO)C(=O)c2cc(NS(=O)(=O)c3ccccc3)ccc2O1 | -0.15 | ? | -36
C[C@H](CO)N1C[C@H](C)[C@@H](CN(C)Cc2ccc(C(F)(F)F)cc2)Oc2c(NS(=O)(=O)c3ccccc3)cccc2C1=O | -0.064 | 66* | 2
SMILES | YB-1 expression | T cruzi intra | INS-1E ATP HTS
CC(C)NC(=O)Nc1ccc2c(c1)CC(=O)N([C@@H](C)CO)C[C@H](C)[C@H](CN(C)C(=O)Nc1ccc(F)cc1)O2 | -0.68 | -22 | -3
C[C@H]1CN([C@@H](C)CO)C(=O)c2cccc(NC(=O)c3nc4ccccc4s3)c2O[C@H]1CN(C)Cc1ccc(C(=O)Nc2ccccc2N)cc1 | 0.19 | 79* | -10
COc1ccc(CN(C)C[C@H]2OCCCC[C@@H](C)Oc3ccc(NS(=O)(=O)c4ccc(C)cc4)cc3C(=O)N([C@H](C)CO)C[C@@H]2C)cc1 | -0.65 | 11 | -3
C[C@H](CO)N1C[C@H](C)[C@@H](CN(C)Cc2ccc(C(F)(F)F)cc2)Oc2ccc(NS(=O)(=O)c3ccc(F)cc3)cc2C1=O | -0.4 | 61* | /
C[C@@H]1CN([C@H](C)CO)C(=O)c2cc(NS(=O)(=O)c3cn(C)cn3)ccc2O[C@H]1CN(C)C(=O)Nc1ccc2c(c1)OCO2 | -0.24 | 3 | -6
C[C@H](CO)N1C[C@H](C)[C@H](CN(C)S(=O)(=O)c2ccc(Cl)cc2)Oc2c(NC(=O)CCCCCC(=O)Nc3ccccc3N)cccc2C1=O | -0.16 | 74* | 10
C[C@@H]1CCCCO[C@@H](CN(C)Cc2ccc(Cl)c(Cl)c2)[C@@H](C)CN([C@H](C)CO)C(=O)c2cc(NC(=O)Nc3ccc4c(c3)OCO4)ccc2O1 | -0.024 | 67* | -21
C[C@@H]1CN([C@H](C)CO)C(=O)c2cccc(NC(=O)c3ccc(-c4nccs4)cc3)c2O[C@@H]1CN(C)Cc1ccc(C(F)(F)F)cc1 | 0.28 | 44 | -23
C[C@H]1CN([C@@H](C)CO)C(=O)Cc2cc(NS(=O)(=O)c3cccs3)ccc2O[C@H]1CN(C)Cc1ccc(C(=O)Nc2ccccc2N)cc1 | -0.24 | 68* | 23
Cc1ccc(S(=O)(=O)Nc2ccc3c(c2)CC(=O)N([C@H](C)CO)C[C@@H](C)[C@@H](CN(C)C(=O)Nc2ccc(F)cc2)O3)cc1 | -0.37 | 1 | 5
C[C@@H]1CN([C@@H](C)CO)C(=O)c2cc(NC(=O)Cc3cn(C)c4ccccc34)ccc2O[C@@H]1CN(C)Cc1ccc(Cl)c(Cl)c1 | 1 | 11 | -33
Cc1ccc(S(=O)(=O)Nc2ccc3c(c2)C(=O)N([C@H](C)CO)C[C@H](C)[C@H](CN(C)S(=O)(=O)c2ccc(Cl)cc2)O3)cc1 | 1 | 47* | /
COc1ccc(S(=O)(=O)Nc2ccc3c(c2)C(=O)N([C@H](C)CO)C[C@@H](C)[C@H](CN(C)Cc2ccc(C(F)(F)F)cc2)O3)cc1 | -1.2 | 5 | /
C[C@H](CO)N1C[C@H](C)[C@H](CN(C)Cc2ccncc2)Oc2c(NC(=O)c3nc4ccccc4s3)cccc2C1=O | 0.38 | 11 | 1
